Source: ChEMBL document CHEMBL4354825, “Design and Synthesis of Basic Selective Estrogen Receptor Degraders for Endocrine Therapy Resistant Breast Cancer” (J Med Chem, 2019)
The source made the active and inactive calls. The calls are words filed in the database; no cut-off is given here.

Tests used:
[1] = Antiproliferative activity against human MCF7:WS8 cells assessed as reduction in cell viability incubated for 5 days by Hoechst 33258 dye based assay; assay type: functional; conditions: MCF7:WS8, 120 h
How it was run: (§1)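 Cells were seeded at 5000 per well; MCF7:WS8 had been estrogen-stripped for 2 days first. Compounds were serially diluted in DMSO, with 0.01% DMSO as vehicle. The medium was removed on day 5 (MCF7:WS8) or day 7 (MCF7:5C), and cells were lysed by freezing at −80 °C overnight. DNA was measured by Hoechst 33258 fluorescence. Maximum efficacy was normalized to vehicle (0%) and no cells (100%); at least three biological replicates.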

[2] = Antiproliferative activity against human MCF7:WS8 cells assessed as reduction in cell viability incubated for 5 days by Hoechst 33258 dye based assay relative to control; assay type: functional; conditions: MCF7:WS8, 120 h; how it was run: as §1
cells = conditions: Homo sapiens, MCF7:5C, 168 h
[3] = (§2) Antiproliferative activity against human MCF7:5C cells assessed as reduction in cell viability incubated for 7 days by Hoechst 33258 dye based assay relative to control; assay type: functional; conditions: 168 h; how it was run: as §1
Estrogen receptor [4] = molecular target: T1, Estrogen receptor (Homo sapiens, UniProt P03372); assay: Inhibition of ERalpha in human MCF7:WS8 cells assessed as increase in degradation of ERalpha incubated for 24 hrs by In-Cell Western assay; assay type: cell-based
T1 sequence (P03372 whole entry): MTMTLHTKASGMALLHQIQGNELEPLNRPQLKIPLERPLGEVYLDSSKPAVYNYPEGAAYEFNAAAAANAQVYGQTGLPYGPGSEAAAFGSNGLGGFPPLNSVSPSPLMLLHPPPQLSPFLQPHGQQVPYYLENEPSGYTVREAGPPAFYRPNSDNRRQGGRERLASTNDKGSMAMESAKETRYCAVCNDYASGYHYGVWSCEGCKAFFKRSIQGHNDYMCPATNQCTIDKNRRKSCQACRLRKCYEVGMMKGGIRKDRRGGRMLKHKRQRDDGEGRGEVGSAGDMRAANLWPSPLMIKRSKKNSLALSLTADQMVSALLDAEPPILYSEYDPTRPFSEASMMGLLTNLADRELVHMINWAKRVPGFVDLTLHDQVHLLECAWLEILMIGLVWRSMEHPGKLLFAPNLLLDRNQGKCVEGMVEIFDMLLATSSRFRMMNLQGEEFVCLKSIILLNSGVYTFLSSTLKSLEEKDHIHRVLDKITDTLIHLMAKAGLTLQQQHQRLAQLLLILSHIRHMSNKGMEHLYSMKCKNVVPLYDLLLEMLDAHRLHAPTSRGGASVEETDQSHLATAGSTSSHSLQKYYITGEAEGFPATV
How it was run: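 MCF7:WS8 cells were estrogen-stripped for 2 days and plated at 2.5 × 10^4 per well. ERα was detected by in-cell western (H10 antibody), with signal normalized to CellTag 700.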

[5] = molecular target: T2, Estrogen receptor (Homo sapiens) (UniProt P03372); assay: Inhibition of ERalpha in human MCF7:WS8 cells assessed as increase in degradation of ERalpha incubated for 24 hrs by In-Cell Western assay relative to control; assay type: cell-based
T2 sequence (whole entry): T1 sequence (P03372 whole entry)
How it was run: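 MCF7:WS8 cells were estrogen-stripped for 2 days and plated at 2.5 × 10^4 per well. After 48 h they were treated for 24 h. ERα was detected by in-cell western (H10 antibody), with signal normalized to CellTag 700.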

Estrogen receptor [6] = molecular target: T1, Estrogen receptor; assay: Antagonist activity at ERalpha in human MCF7:WS8 cells incubated for 18 hrs by dual luciferase reporter gene assay relative to control; assay type: cell-based
How it was run: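 MCF7:WS8 cells were estrogen-deprived for 3 days (phenol red-free RPMI, stripped FBS), then plated and grown 24 h. They were co-transfected for 6 h with a 3×vitellogenin ERE-firefly luciferase plasmid and a pRL-TK Renilla plasmid. Compounds were given in competition with 1 nM E2 for 18 h, then dual luciferase was read.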

T47D [7] = assay: Cytotoxicity against human T47D 3D spheroid cells assessed as reduction in tumor cell viability at 10 nM incubated for 14 days by celltiter-glo 3D cell viability assay
T47D [8] = assay: Cytotoxicity against human T47D 3D spheroid cells harboring Y537S mutant assessed as reduction in tumor cell viability at 10 nM incubated for 14 days by celltiter-glo 3D cell viability assay
T47D [9] = assay: Cytotoxicity against human T47D 3D spheroid cells harboring D538G mutant assessed as reduction in tumor cell viability at 10 nM incubated for 14 days by celltiter-glo 3D cell viability assay
Homo sapiens [10] = organism: Homo sapiens; assay: Cytotoxicity against human MCF7:WS8 3D spheroid cells assessed as reduction in tumor spheroid size at 10 nM incubated for 14 days
Homo sapiens [11] = organism: Homo sapiens; assay: Cytotoxicity against human MCF7:WS8 3D spheroid cells assessed as reduction in tumor cell viability at 10 nM incubated for 14 days by celltiter-glo 3D cell viability assay
[12] = Plasma concentration in C57BL/6 mouse at 100 mg/kg, po measured after 0.5 hrs by LC/MS-MS analysis; assay type: ADME, organism-based
How it was run: (§3)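 PK screen in female C57BL/6 mice (N = 3 per time point). Dosed by gavage at 100 mg/kg in HPβD/PEG-400. Plasma and brain were taken from perfused mice at 30 and 120 min. Quantified by LC-MS/MS in MRM mode, with standard curves in each matrix and a common internal standard. Values are mean and s.d.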

[13] = Plasma concentration in C57BL/6 mouse at 100 mg/kg, po measured after 2 hrs by LC/MS-MS analysis; assay type: ADME, organism-based; how it was run: as §3
[14] = Drug concentration in C57BL/6 mouse brain at 100 mg/kg, po measured after 0.5 hrs by LC/MS-MS analysis; assay type: ADME, organism-based; conditions: read-out: Drug uptake; how it was run: as §3
[15] = Drug concentration in C57BL/6 mouse brain at 100 mg/kg, po measured after 2 hrs by LC/MS-MS analysis; assay type: ADME, organism-based; conditions: read-out: Drug uptake; how it was run: as §3
Homo sapiens [16] = organism: Homo sapiens; assay: as §2; assay type: functional; how it was run: as §1
MCF7:TAM1 = assay: Cytotoxicity against human MCF7:TAM1 3D spheroid cells assessed as reduction in tumor cell viability at 10 nM incubated for 14 days by celltiter-glo 3D cell viability assay
[17] = molecular target: T2, Estrogen receptor (Homo sapiens); assay: Induction of degradation of ERalpha in human MCF7:WS8 cells at 100 nM in presence of MG-132 incubated for 24 hrs by Western blot analysis; assay type: cell-based

Compound | IC50 [1] | Emax [2] | IC50 (cells; read-out: pIC50 (converted)) | Emax [3] | IC50 (Estrogen receptor [4]) | Efficacy [5] | IC50 (Estrogen receptor [6]) | further results
O=C(c1cccc(F)c1)c1sc2cc(O)ccc2c1Oc1ccc(OC2CN(CCCF)C2)cc1 | 0.141 nM | 70% | 0.182 nM | – | – | – | – | –
O=C(c1ccccc1)c1sc2cc(O)ccc2c1Oc1ccc(OC2CN(CCCF)C2)cc1 | 0.288 nM | 67% | 0.162 nM | 41% | 0.708 nM | 88% | 0.5 nM | –
CC/C(=C(\c1ccc(O)cc1)c1ccc(OCCN(C)C)cc1)c1ccccc1 | – | – | – | – | – | – | – | Activity (T47D [7]): Active; Activity (T47D [8]): Active; Activity (T47D [9]): Active
Cc1ccccc1C(=O)c1sc2cc(O)ccc2c1Oc1ccc(OCCN2CCC2)cc1 | 0.912 nM | 70% | 1.29 nM | 31% | 1.91 nM | 37% | – | –
Cc1ccccc1C(=O)c1sc2cc(O)ccc2c1Oc1ccc(OCCN2CC(CF)C2)cc1 | 1.07 nM | 72% | 0.955 nM | 40% | 0.955 nM | 92% | 1.5 nM | –
O=C(c1ccc(F)cc1)c1sc2cc(O)ccc2c1Oc1ccc(OCCN2CC(CF)C2)cc1 | 1.02 nM | 67% | 0.447 nM | 46% | 1.23 nM | 89% | 28 nM | Activity (Homo sapiens [10]): Active; Activity (Homo sapiens [11]): Active
O=C(c1ccccc1)c1sc2cc(O)ccc2c1Oc1ccc(OCCN2CC(CF)C2)cc1 | 0.174 nM | 64% | 0.263 nM | 48% | 1.02 nM | 85% | 4.3 nM | –
CC1=C(c2cccc(O)c2)[C@H](c2ccc(OCCN3CC(CF)C3)cc2)Oc2ccc(O)cc21 | – | – | – | – | – | – | – | Activity (T47D [7]): Active; Activity (T47D [8]): Active; Activity (T47D [9]): Active
Cc1ccc(C(=O)c2sc3cc(O)ccc3c2Oc2ccc(OCCN3CC(CF)C3)cc2)c(C)c1 | 0.155 nM | 68% | 0.38 nM | 42% | 1.45 nM | 83% | 7.4 nM | –
Cc1ccccc1C(=O)c1sc2cc(O)ccc2c1Oc1ccc(OCCN2CC[C@@H](CF)C2)cc1 | 0.0126 nM | 85% | 0.0871 nM | 67% | 10.5 nM | 84% | – | –
Cc1cc(F)cc(C)c1C(=O)c1sc2cc(O)ccc2c1Oc1ccc(OCCN2CC[C@@H](CF)C2)cc1 | 0.631 nM | 66% | 1.07 nM | 34% | 5.89 nM | 84% | 12 nM | concentration at 0.5 h [12]: 211 nM; concentration at 2 h [13]: 163 nM; concentration at 0.5 h [14]: 121 nM; concentration at 2 h [15]: 276 nM
Cc1cc(O)ccc1C(=O)c1sc2cc(O)ccc2c1Oc1ccc(OCCN2CC(CF)C2)cc1 | 0.575 nM | 78% | 0.12 nM | 36% | 5.13 nM | 90% | 14 nM | –
Cc1cc(F)cc(C)c1C(=O)c1sc2cc(O)ccc2c1Oc1ccc(OCCN2CC[C@H](CF)C2)cc1 | 0.407 nM | 70% | 1 nM | 42% | 3.02 nM | 42% | – | –
Cc1ccccc1C(=O)c1sc2cc(O)ccc2c1Oc1ccc(OCCN2CCCCC2)cc1 | 0.407 nM | 68% | – | – | – | – | – | Emax (Homo sapiens [16]): inactive
Cc1ccccc1C(=O)c1sc2cc(O)ccc2c1Oc1ccc(OC2CN(CCCF)C2)cc1 | 0.145 nM | 67% | 2.82 nM | 59% | 2.57 nM | 82% | 2.1 nM | Activity (Homo sapiens [10]): Active; Activity (Homo sapiens [11]): Active
O=C(c1ccc(O)cc1)c1sc2cc(O)ccc2c1Oc1ccc(OCCN2CC(CF)C2)cc1 | 0.708 nM | 73% | – | – | 8.13 nM | 47% | 64 nM | IC50 (cells): > 100 nM
Cc1cc(F)cc(C)c1C(=O)c1sc2cc(O)ccc2c1Oc1ccc(OC2CN(C3CC3)C2)cc1 | 0.0631 nM | 62% | 0.141 nM | 16% | 5.89 nM | 51% | 11 nM | –
O=C(c1cccc(F)c1)c1sc2cc(O)ccc2c1Oc1ccc(OCCN2CC(CF)C2)cc1 | 0.229 nM | 78% | 0.295 nM | 36% | – | – | – | –
Cc1cc(F)ccc1C(=O)c1sc2cc(O)ccc2c1Oc1ccc(OCCN2CC(CF)C2)cc1 | 0.251 nM | 77% | 0.363 nM | 52% | 3.63 nM | 95% | 2.7 nM | –
Cc1ccccc1C(=O)c1sc2cc(O)ccc2c1Oc1ccc(OCCN2CC(C)C2)cc1 | 0.0417 nM | 69% | 0.263 nM | 48% | 0.257 nM | 81% | 1.9 nM | –
Cc1cc(F)cc(C)c1C(=O)c1sc2cc(O)ccc2c1Oc1ccc(OCCN2CC(CF)C2)cc1 | 0.468 nM | 73% | 2.14 nM | 47% | 1.41 nM | 85% | 3.5 nM | concentration at 0.5 h [12]: 786 nM; concentration at 2 h [13]: 659 nM; concentration at 0.5 h [14]: 750 nM; concentration at 2 h [15]: 588 nM; Activity (Homo sapiens [10]): Active; Activity (Homo sapiens [11]): Active; Activity (MCF7:TAM1): Active
O=C(c1ccc(OCCN2CCCCC2)cc1)c1c(-c2ccc(O)cc2)sc2cc(O)ccc12 [RALOXIFENE] | 2.4 nM | 69% | – | – | – | – | – | Emax (Homo sapiens [16]): inactive
Cc1cc(F)ccc1C(=O)c1sc2cc(O)ccc2c1Oc1ccc(OC2CN(CCCF)C2)cc1 | 0.17 nM | 69% | 0.117 nM | 45% | 9.33 nM | 95% | 5.2 nM | –
CCNCCc1ccc(CN(CC)c2cc(OC)ccc2[C@@H]2CCc3cc(O)ccc3C2)cc1 | – | – | – | – | – | – | – | Activity [17]: Active
